Assay results published in ChEMBL document CHEMBL1143294, “Synthesis and antifungal activity of 1,2,3-triazole containing fluconazole analogues” (Bioorg Med Chem Lett, 2009).
In brackets after ≈: the same amount, converted by molar mass.

Legend:
Sporothrix schenckii = assay: Antimicrobial activity against Sporothrix schenckii by broth microdilution method; assay type: functional, organism-based
Method in brief: (§1)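 Standard broth microdilution following NCCLS guidelines. MIC and IC50 values were determined.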

A-431 [1] = assay: Cytotoxicity against human A431 cells at 1 mg/ml; assay type: cell-based
Method in brief: (§2)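 Antiproliferative assay in human hepatocellular carcinoma Hep3B and human epithelial carcinoma A431 cells. Compounds were tested across 0.001–1 mg/ml.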

Candida albicans [2] = assay: Antimicrobial activity against Candida albicans by broth microdilution method; assay type: functional, organism-based; method in brief: as §1
[3] = Cytotoxicity against human Hep3B cells at 0.001 mg/ml; assay type: cell-based; conditions: hep 3b2; method in brief: as §2
[4] = Cytotoxicity against human Hep3B cells at 0.001 mg/ml; conditions: hep 3b2
Candida parapsilosis = assay: Antimicrobial activity against Candida parapsilosis ATCC 22019 by broth microdilution method; assay type: functional, organism-based; conditions: Lodderomyces parapsilosis; method in brief: as §1
[5] = system: Trichophyton mentagrophytes; assay: Antimicrobial activity against Trichophyton mentagrophytes by broth microdilution method; assay type: functional, organism-based; method in brief: as §1
A-431 [6] = assay: Cytotoxicity against human A431 cells at 1 mg/ml
Aspergillus fumigatus = assay: Antimicrobial activity against Aspergillus fumigatus by broth microdilution method; assay type: functional, organism-based; method in brief: as §1
Cryptococcus neoformans = assay: Antimicrobial activity against Cryptococcus neoformans by broth microdilution method; assay type: functional, organism-based; method in brief: as §1
Candida albicans [7] = assay: Antimicrobial activity against Candida albicans infected Swiss mouse assessed as reduction of kidney fungal load at 25 mg/kg, po administered once daily for 7 days measured after 9 days; assay type: functional; design: scale not given: the % may be the effect or the level left
Method in brief: (§3)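 Swiss mice received an intravenous Candida albicans challenge, with five mice per group. Test agent was given orally in PEG 200 once a day for 7 days. Mice were sacrificed on day 9, and kidney fungal burden was counted as CFU/g tissue. Results are expressed as % reduction in CFU relative to the untreated control group.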

[8] = Cytotoxicity against human Hep3B cells; conditions: hep 3b2
Candida albicans [9] = assay: Antimicrobial activity against Candida albicans infected Swiss mouse assessed as reduction of kidney fungal load at 50 mg/kg, po administered once daily for 7 days measured after 9 days; assay type: functional; design: scale not given: the % may be the effect or the level left; method in brief: as §3
A-431 [10] = assay: Cytotoxicity against human A431 cells at 0.001 mg/ml; assay type: cell-based; method in brief: as §2

Structure (SMILES) | IC50 (Sporothrix schenckii) [µg/mL] | MIC (Sporothrix schenckii) [µg/mL] | Activity (A-431 [1]) | IC50 (Candida albicans [2]) [µg/mL] | MIC (Candida albicans [2]) [µg/mL] | Activity [3] | Activity [4] | IC50 (Candida parapsilosis) [µg/mL] | MIC (Candida parapsilosis) [µg/mL] | IC50 [5] [µg/mL] | MIC [5] [µg/mL] | Activity (A-431 [6]) | IC50 (Aspergillus fumigatus) [µg/mL] | MIC (Aspergillus fumigatus) [µg/mL] | IC50 (Cryptococcus neoformans) [µg/mL] | MIC (Cryptococcus neoformans) [µg/mL] | Activity (Candida albicans [7]) [%] | Activity [8] | Activity (Candida albicans [9]) [%] | Activity (A-431 [10])
C[C@H](CCC(=O)OCc1cn(CC(O)(Cn2cncn2)c2ccc(F)cc2F)nn1)[C@H]1CC[C@H]2[C@@H]3[C@H](O)C[C@@H]4C[C@H](O)CC[C@]4(C)[C@H]3C[C@H](O)[C@]12C (some centres not stated) | 11.3 (≈ 15.5 µM) | 12.6 (≈ 17.3 µM) | Toxic | 0.35 (≈ 0.482 µM) | 0.442 (≈ 0.608 µM) | Non-toxic | Non-toxic | 2.93 (≈ 4.03 µM) | 5.15 (≈ 7.09 µM) | 8.9 (≈ 12.2 µM) | 18.4 (≈ 25.3 µM) | Toxic | 31.2 (≈ 43 µM) | > 50 | 0.03 (≈ 0.0413 µM) | 0.19 (≈ 0.261 µM) |  |  |  | 
CC(=O)N1CCN(c2ccc(OCC3COC(Cn4ccnc4)(c4ccc(Cl)cc4Cl)O3)cc2)CC1 (configuration not stated) [KETOCONAZOLE] | 0.026 (≈ 0.0489 µM) | 0.031 (≈ 0.0583 µM) | Toxic | 0.001 (≈ 0.00188 µM) | 0.002 (≈ 0.00376 µM) | Non-toxic | Non-toxic | 0.024 (≈ 0.0452 µM) | 0.031 (≈ 0.0583 µM) | 2.12 (≈ 3.99 µM) | 4 (≈ 7.53 µM) | Toxic | 0.008 (≈ 0.0151 µM) | 2 (≈ 3.76 µM) | 0.001 (≈ 0.00188 µM) | 0.001 (≈ 0.00188 µM) |  |  |  | 
C[C@@H]1[C@H](O)[C@@H](C)/C=C/C=C/C=C/C=C/C=C/C=C/C=C/[C@H](O[C@@H]2O[C@H](C)[C@@H](O)[C@H](N)[C@@H]2O)C[C@@H]2O[C@](O)(C[C@@H](O)C[C@@H](O)[C@H](O)CC[C@@H](O)C[C@@H](O)CC(=O)O[C@H]1C)C[C@H](O)[C@H]2C(=O)O [AMPHOTERICIN B] |  | 0.12 (≈ 0.13 µM) | Toxic |  | 0.12 (≈ 0.13 µM) | Non-toxic | Non-toxic |  | 0.12 (≈ 0.13 µM) | 0.02 (≈ 0.0216 µM) | 0.12 (≈ 0.13 µM) | Toxic |  | 0.5 (≈ 0.541 µM) |  | 0.06 (≈ 0.0649 µM) |  |  |  | 
CCCCCCCCn1cc(CC(O)(Cn2cncn2)c2ccc(F)cc2F)nn1 (configuration not stated) | 0.008 (≈ 0.0191 µM) | 0.036 (≈ 0.086 µM) | Toxic | 0.001 (≈ 0.00239 µM) | 0.002 (≈ 0.00478 µM) | Non-toxic |  | 0.002 (≈ 0.00478 µM) | 0.01 (≈ 0.0239 µM) | 0.249 (≈ 0.595 µM) | 0.48 (≈ 1.15 µM) |  | 0.8 (≈ 1.91 µM) | 1.12 (≈ 2.68 µM) | < 0.006 | 0.002 (≈ 0.00478 µM) | 41.2 | Non-toxic | 97.4 | 
OC(Cn1cncn1)(Cn1cncn1)c1ccc(F)cc1F [FLUCONAZOLE] |  | 2 (≈ 6.53 µM) | Toxic |  | 0.5 (≈ 1.63 µM) | Non-toxic | Non-toxic |  | 1 (≈ 3.27 µM) | 0.6 (≈ 1.96 µM) | 1 (≈ 3.27 µM) |  |  | 2 (≈ 6.53 µM) | 0.45 (≈ 1.47 µM) | 1 (≈ 3.27 µM) |  |  |  | Toxic
C[Si](C)(C)c1cn(CC(O)(Cn2cncn2)c2ccc(F)cc2F)nn1 (configuration not stated) | 3.11 (≈ 8.22 µM) | 3.16 (≈ 8.35 µM) |  | 3.04 (≈ 8.03 µM) | 3.26 (≈ 8.61 µM) |  |  | 33.1 (≈ 87.5 µM) | 44.5 (≈ 118 µM) | 8.57 (≈ 22.6 µM) | 15.6 (≈ 41.1 µM) |  | 43.2 (≈ 114 µM) | 49.8 (≈ 132 µM) | 1.01 (≈ 2.67 µM) | 1.56 (≈ 4.12 µM) |  |  |  | 
OC(Cn1cncn1)(Cn1ccnn1)c1ccc(F)cc1F (configuration not stated) | 5.77 (≈ 18.8 µM) | 10.6 (≈ 34.7 µM) |  | 0.72 (≈ 2.35 µM) | 1.48 (≈ 4.83 µM) |  |  | 6.83 (≈ 22.3 µM) | 12.8 (≈ 41.9 µM) | 6.45 (≈ 21.1 µM) | 12.2 (≈ 39.7 µM) |  | > 50 | > 50 | 0.03 (≈ 0.098 µM) | 0.78 (≈ 2.55 µM) |  |  |  | 
C[C@H](CCC(=O)OCc1cn(CC(O)(Cn2cncn2)c2ccc(F)cc2F)nn1)[C@H]1CC[C@H]2[C@@H]3CC[C@@H]4C[C@H](O)CC[C@]4(C)[C@H]3C[C@H](O)[C@]12C (some centres not stated) | 0.76 (≈ 1.07 µM) | 0.84 (≈ 1.18 µM) | Toxic | < 0.001 | < 0.001 | Non-toxic |  | 0.38 (≈ 0.535 µM) | 0.396 (≈ 0.557 µM) | 46.5 (≈ 65.4 µM) | > 50 | Toxic | 6.24 (≈ 8.78 µM) | > 50 | < 0.001 | 0.01 (≈ 0.0141 µM) |  | Non-toxic | 38.2 | 
CCCCCCc1cn(CC(O)(Cn2cncn2)c2ccc(F)cc2F)nn1 (configuration not stated) | 0.043 (≈ 0.11 µM) | 0.14 (≈ 0.359 µM) | Toxic | 0.018 (≈ 0.0461 µM) | 0.032 (≈ 0.082 µM) | Non-toxic |  | 0.12 (≈ 0.307 µM) | 0.39 (≈ 0.999 µM) | 2.46 (≈ 6.3 µM) | 6.72 (≈ 17.2 µM) | Toxic | 5 (≈ 12.8 µM) | 6.9 (≈ 17.7 µM) | < 0.01 | 0.02 (≈ 0.0512 µM) |  | Non-toxic | 95 | 
OC(Cc1c[nH]nn1)(Cn1cncn1)c1ccc(F)cc1F (configuration not stated) | 4.43 (≈ 14.5 µM) | 12.4 (≈ 40.5 µM) |  | 2.74 (≈ 8.95 µM) | 3.16 (≈ 10.3 µM) |  |  | 16.8 (≈ 55 µM) | 29.1 (≈ 95 µM) | 47 (≈ 153 µM) | 49 (≈ 160 µM) |  | > 50 | > 50 | 0.69 (≈ 2.25 µM) | 3.12 (≈ 10.2 µM) |  |  |  | 
